The target of this test is Platelet-activating factor acetylhydrolase (Homo sapiens) (UniProt Q13093). Put plainly: covalent active-site labeling of pPAFAH, late-stage follow-up, mechanism study, biochemical, LC-MS/MS (AID 588788). Conditions: purified recombinant pPAFAH. An outline of the steps: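 System – recombinant human pPAFAH hydrophobic-patch triple mutant · Input – pPAFAH at 40 µM before compound addition · Schedule – compound exposure 60 min, 37 °C · Dosing – one dose, 100 µM final · Medium – DPBS buffer · Evaluation – catalytic serine covalent adduct presence · Controls – DMSO-only enzyme sample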
Chain of Platelet-activating factor acetylhydrolase (Homo sapiens) (Q13093 42-441 I120A/L123A/L124A limits assumed): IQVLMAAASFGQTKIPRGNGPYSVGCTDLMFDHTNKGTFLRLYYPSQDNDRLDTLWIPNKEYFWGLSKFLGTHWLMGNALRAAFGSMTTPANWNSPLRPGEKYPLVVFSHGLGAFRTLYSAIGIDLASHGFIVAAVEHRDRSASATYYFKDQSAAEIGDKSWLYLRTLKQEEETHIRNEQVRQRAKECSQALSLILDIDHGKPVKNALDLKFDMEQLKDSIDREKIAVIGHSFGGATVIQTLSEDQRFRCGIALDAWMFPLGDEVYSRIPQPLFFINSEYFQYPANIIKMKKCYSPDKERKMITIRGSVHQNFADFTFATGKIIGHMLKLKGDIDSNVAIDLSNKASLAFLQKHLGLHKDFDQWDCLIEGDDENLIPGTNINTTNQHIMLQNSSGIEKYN

The source made the active and inactive calls.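 Rule for the calls: active = compound seen by mass spectrometry to covalently label the enzyme's active site serine; inactive = no covalent labeling seen.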

For `Cc1cc(N2CCN(C(=O)Oc3ccc(-c4ccccc4)cn3)CC2)c2ccccc2n1`, the outcome is “active; covalent”.
